In publication PMC5839721 (The Journal of General Physiology, 2018):
Read-outs that look alike come from different tables or passages of the source.

How the values were obtained:
human SERT [1] = target: T1, human SERT (Homo sapiens, UniProt P31645); assay type: cell-based; conditions: for increase of rate of peak current recovery from 0 M to 140 mM intracellular Na+ / change of rate of peak current recovery with intracellular Na+ concentration: extracellular Na+ 140 mM; for peak current recovery rate (monoexponential fit): fixed intracellular Na+ 140 mM, K+-free, Fig. 1 G; for dependence of the recovery rates on extracellular Na+ concentration: intracellular Na+ 140 mM, extracellular Na+ 10-140 mM; for kslow of peak current recovery (biexponential fit): after 30 µM substrate, ±SEM; for change of rate of peak current recovery with intracellular Na+ concentration: 0 to 140 mM intracellular Na+
In short: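 GFP-tagged human SERT, tetracycline-inducible, in HEK293 cells seeded at low density 24 h before. Whole-cell voltage clamp with superfused pH 7.4 HEPES buffer. Na+ varied, osmolarity kept by NMDG chloride; intracellular Na+ 0–140 mM at 140 mM external. After 30 µM substrate, 10 µM 5-HT-evoked peak recovery fitted to mono- or biexponential rise; rates ±95% CI, kslow ±SEM; n = 4–7.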

human SERT [2] = target: T1, human SERT; assay: [3H]MPP+ release; assay type: cell-based; conditions: 3 µM releaser, 100 µM ouabain; for effect of monensin on efflux of [3H]MPP+: with vs without 10 µM monensin
In short: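 HEK293 cells with inducible GFP-tagged human SERT on poly-D-lysine coverslips (24 h) were preloaded with 0.1 µM [3H]MPP+ for 20 min at 37°C. Superfused with K+-free buffer containing 100 µM ouabain for 40 min, then 2-min fractions: three basal, four with 10 µM monensin or ethanol vehicle, five with 3 µM test compound, three with 1% SDS. Release given as percent [3H]MPP+ over time.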

T1 sequence (P31645 whole entry, the tested form may be a part): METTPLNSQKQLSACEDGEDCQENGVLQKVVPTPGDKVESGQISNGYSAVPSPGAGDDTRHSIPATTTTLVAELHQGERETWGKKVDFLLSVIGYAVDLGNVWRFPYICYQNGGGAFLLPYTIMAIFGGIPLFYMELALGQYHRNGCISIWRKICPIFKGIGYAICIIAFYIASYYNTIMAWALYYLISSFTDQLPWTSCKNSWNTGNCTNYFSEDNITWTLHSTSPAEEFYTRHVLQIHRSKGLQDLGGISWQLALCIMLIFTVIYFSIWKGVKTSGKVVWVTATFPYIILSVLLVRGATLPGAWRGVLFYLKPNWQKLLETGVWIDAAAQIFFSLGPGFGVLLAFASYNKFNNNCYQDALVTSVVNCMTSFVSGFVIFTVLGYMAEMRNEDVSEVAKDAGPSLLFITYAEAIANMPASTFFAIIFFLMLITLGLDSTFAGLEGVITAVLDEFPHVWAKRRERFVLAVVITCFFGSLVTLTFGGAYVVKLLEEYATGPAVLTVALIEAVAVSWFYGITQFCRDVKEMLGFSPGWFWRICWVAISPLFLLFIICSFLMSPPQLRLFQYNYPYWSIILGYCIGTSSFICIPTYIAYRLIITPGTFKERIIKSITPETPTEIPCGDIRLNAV

Question: `NCCc1c[nH]c2ccc(O)cc12` [5-HT, 5-hydroxy-tryptamine] was tested. Which “increase of rate of peak current recovery from 0 M to 140 mM intracellular Na+” value (human SERT [1]) did it give?
Answer: ~6.7 fold

Question: And the “peak current recovery rate (monoexponential fit)” value (human SERT [1])?
Answer: 4.012 ± 0.211 s⁻¹

Question: And the “dependence of the recovery rates on extracellular Na+ concentration” value (human SERT [1])?
Answer: did not detect any dependence

Question: Which “release of [3H]MPP+” value (human SERT [2]; no monensin) does the source give for `CC(N)Cc1ccc(Cl)cc1` (centres unmarked) [p-chloroamphetamine, para-chloroamphetamine] here?
Answer: substantially larger release of [^3H]MPP^+ than PAL-1045

Question: What about the “effect of monensin on efflux of [3H]MPP+” value (human SERT [2]) of the same molecule?
Answer: significantly larger efflux

Question: And the “kslow of peak current recovery (biexponential fit)” value (from here on “kslow of peak current recovery”) (human SERT [1]; 10 mM Na+e, 140 mM intracellular Na+)?
Answer: 0.35 ± 0.23 s⁻¹

Question: And the “kslow of peak current recovery” value (human SERT [1]; 70 mM Na+e, 140 mM intracellular Na+)?
Answer: 0.10 ± 0.12 s⁻¹

Question: What about the “kslow of peak current recovery” value (human SERT [1]; 70 mM Na+i, 140 mM extracellular Na+) of the same molecule?
Answer: 0.50 ± 0.11 s⁻¹

Question: What about the “kslow of peak current recovery” value (human SERT [1]; 140 mM Na+e, 140 mM intracellular Na+) of the same molecule?
Answer: 0.49 ± 0.15 s⁻¹

Question: And the “increase of rate of peak current recovery from 0 M to 140 mM intracellular Na+” value (human SERT [1])?
Answer: ~10 fold

Question: And the “dependence of the recovery rates on extracellular Na+ concentration” value (human SERT [1])?
Answer: did not detect any dependence

Question: `CCN[C@@H](C)Cc1ccc2ccccc2c1` [PAL-1045] was tested. Which “effect of monensin on efflux of [3H]MPP+” value (human SERT [2]) did it give?
Answer: comparable in the absence and presence of monensin

Question: What about the “change of rate of peak current recovery with intracellular Na+ concentration” value (from here on “change of rate of peak current recovery”) (human SERT [1]) of the same molecule?
Answer: decreased fourfold

Question: And the “peak current recovery rate (monoexponential fit)” value (human SERT [1])?
Answer: 0.025 ± 0.001 s⁻¹

Question: And the “dissociation rate from SERT” value (human SERT [1]; slow dissociation from the outward-facing conformation, high Na+)?
Answer: ~0.025 s⁻¹

Question: Which “change of rate of peak current recovery” value (human SERT [1]) does the source give for `CNC(C)Cc1ccc2ccccc2c1` (centres unmarked) [PAL-1046] here?
Answer: did not change with Na^+ concentration

Question: For `CC(N)Cc1ccc2ccccc2c1` (centres unmarked) [PAL-287], which “change of rate of peak current recovery” value (human SERT [1]) is on record?
Answer: did not change with Na^+ concentration
